From ChEMBL document CHEMBL4513216, “Probing the Open Global Health Chemical Diversity Library for Multistage-Active Starting Points for Next-Generation Antimalarials” (ACS Infect Dis, 2020)

Experiment: Toxicity liver stage against HepG2, at 10uM
Type: cell-based
Set-up: test concentration 10 uM, cell line HepG2-A16-CD81EGFP
Conditions: human, HepG2-A16-CD81EGFP cells; read-out: INHIBITION
In short: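 Uninfected HepG2-A16-CD81EGFP cells, 3 × 10^3 per well, 1536-well, plated on prespotted compound at 10 μM final, parasite-free screening media added to match infected plates; puromycin 10 μM positive, DMSO 0.5% negative; run in parallel with 48 h PbLuc assay at 37 °C, 5% CO2; viability by CellTiter-Glo luminescence, normalized to controls.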

SMILES | cytotoxicity at 10 µM [%]
Cc1cc2nc(CO[C@H]3CN(C4CCN(C)CC4)C[C@H]3F)[nH]c2cc1C | -11.6
CS(=O)(=O)N1CC[C@@H](CC(=O)O)[C@@H](CC2=NCCc3cc(F)ccc32)C1 | 0.699
COC(=O)c1cccc(C(=O)N2CCN(c3ccc(Cl)cc3)CC2)n1 | -7.55
Cc1ccc(-n2ncc(C(=O)N(C)C3CCN(C)CC3)c2N)cc1C | -8.56
CN1CCN(CC(CC(=O)Nc2ccc(Cl)cc2)C(=O)O)CC1 (stereo not drawn) | 2.83
O=C(CC1CCCC1)Nc1ccc(-n2cc(Cl)cn2)nc1 | -56.3
O=C1CCSCC(C(=O)N2CCCCC2)N1 (stereo not drawn) | -3.55
COC(C)(CNS(=O)(=O)c1cnn(C)c1)c1ccccc1F (stereo not drawn) | -4.8
CC(=O)N1CCC2(CC1)CCN(S(=O)(=O)c1ccccc1)C2 | 2.35
N#CC1(C(=O)N2Cc3cc(-c4cc[nH]n4)ccc3C2c2cnco2)CC1 (stereo not drawn) | 25.5
CC(=O)N1CC(c2ncn(C(C)C)n2)c2cc(C(=O)NC3CC3)ccc21 (stereo not drawn) | 4.11
CC(C)c1nnc2ccc(N3CCC(C(=O)NC4CC4)CC3)nn12 | -5.01
Cc1ccc2c(ccn2CCC(=O)N2CCC(C(N)=O)CC2)c1 | -12.6
Cc1cc(N2CCN(C3CCOCC3)CC(C(=O)N(C)C)C2)ncn1 (stereo not drawn) | 3.74
O=C(c1ccc(=O)[nH]n1)N1CCCC(O)(CN2CCC(F)(F)CC2)CC1 (stereo not drawn) | -8.71
COCCNc1ccc(CC2CCCN(Cc3c[nH]cn3)C2)nn1 (stereo not drawn) | -2.7
Cc1cc(-c2cnc(NC3CCCC3)nc2-c2ccco2)on1 | -7.56
O=C(c1ccc(Cl)cc1)N1CCC2(C1)C(=O)Nc1ccccc12 (stereo not drawn) | 1.91
O=C(CN(Cc1cccs1)C1CCS(=O)(=O)C1)NCCc1cccs1 (stereo not drawn) | -11.5
CC(O)CCN(C)S(=O)(=O)Cc1ccc(Br)cc1 (stereo not drawn) | 3.47
CC(C)CN(CC(C)C)Cn1ncc2cn(-c3ccccc3)nc2c1=O | 1.42

SMILES | cytotoxicity at 10 µM [%]
CN(CCc1ccccn1)C(=O)Nc1cccnc1-n1cccn1 | 3.25
O=C(NCCNc1ncccn1)NCCc1c(F)cccc1F | 7.49
CC(NC(=O)CN1C=Nc2ccccc2S1(=O)=O)c1ccccc1 (stereo not drawn) | -0.476
CS(=O)(=O)Cc1ccccc1NCc1cc(Cl)ccc1Cl | 7.67
CN(C1CCN(c2ccccn2)CC1)S(=O)(=O)c1cccc(F)c1 | 10.8
CC(C)(C)OC(=O)NCC1CCCCN1Cc1ccncc1 (stereo not drawn) | 9.04
COc1cccc(CN(C)Cc2cc(C#N)ccc2F)c1OC | -5
CCCC(=O)N1CCC(C(=O)NCCN2CCC(C)CC2)CC1 | -2.6
Cc1cc(CN2CCN(C(=O)C(C(C)C)n3cncn3)CC2)on1 (stereo not drawn) | 2.35
CN(C)C(=O)Cc1ccc(NC(=O)NC2CC2)cc1 | 6.13
COCCn1ccc(NC(=O)Nc2cccc(C#N)c2)n1 | 4
Cc1cc(NC(=O)CNC(C)(C)c2ccc3c(c2)OCCO3)no1 | -7.1
CC1CN(C)c2ccccc2CN1C(=O)c1cc[nH]c(=O)c1 (stereo not drawn) | 4.96
COC(=O)c1ccc(N2CCC(c3ccccc3)CC2)nn1 | -3.59
Cc1cc(-n2cncn2)ccc1C(=O)N(CC(F)(F)F)C(C)C | -3.72
CC1(C)CCC(C(=O)O)c2ccccc21 (stereo not drawn) | -1.92
CN(C)CC1CCN(Cc2nccn2CC(F)(F)F)CC1 | 4.99
Cc1noc(C2CCN(C(C)c3nc(C(C)(C)C)no3)CC2)n1 (stereo not drawn) | 4.13
Cc1nc(-c2ccccc2C)n(CC(=O)NC(C)C2CC2)n1 (stereo not drawn) | 20.8
CC1CCN(C(=O)C(C)N2CCc3[nH]nc(C(F)(F)F)c3C2)CC1 (stereo not drawn) | 2.54
CC(=O)NCC1CCN(c2ccnc3ccc(Br)cc23)CC1 | 14.2

SMILES | cytotoxicity at 10 µM [%]
Cn1cc(C2CCCN2C(=O)Cn2c(=O)oc3ccccc32)cn1 (stereo not drawn) | 1.84
CN(Cc1nnn(CC2CCC2)n1)C(=O)c1ccccc1 | -6.06
NC(=O)CC1CCCCN1C(=O)Cc1cccc(Br)c1 (stereo not drawn) | 1.77
CC(C)c1ccc(C(C)N2CCCN(C(N)=O)CC2)cc1 (stereo not drawn) | -4.24
C1CCCN(c2nc(C3CC3)no2)CC1 | -5.59
CCCNC(=O)C(C)Nc1cccc(Oc2ccc(C#N)cn2)c1 (stereo not drawn) | -7.99
Cc1cc(NC(=O)Cc2ccccc2O)cnc1N1CCCCC1 | -0.134
CCN(C(=O)c1ccc2c(c1)OCO2)C1CC(=O)NC1=O (stereo not drawn) | -3.04
Cc1n[nH]cc1CNCC(c1ccsc1)N(C)C (stereo not drawn) | 3.05
NCc1ccnc(Oc2ccccc2)c1 | 2.87
CSC1(CNC(=O)CCc2ccc(Cl)s2)CCOCC1 | 6.45
COc1c(C2CCCN2C(=O)c2cc(Cl)c[nH]2)c(C)nn1C (stereo not drawn) | 4.6
CCCOCCNc1nc2c(s1)c(C)nn2C | -15.9
CCC1CN(C(=O)c2ccccc2C#N)CCN1C(C)C (stereo not drawn) | -0.772
CC(C)c1cc(NCC2(Cn3cccn3)CC2)n2nccc2n1 | -10.9
COCCN(C)C[C@@H]1CN(C(=O)c2ccc(C)cc2)C[C@@H]1CO | -9.21
CCCn1cnnc1CNC(=O)C1COc2ccc(OC)cc2C1 (stereo not drawn) | -2.06
CN1CC2(CCN(C(=O)CCc3nc4cccnc4n3C)C2)OC1=O (stereo not drawn) | 1.56
CC(=O)N[C@@H](CC(C)C)C(=O)N1CCC(n2cc(CO)nn2)CC1 | 9.56
COCCN(C)CCN1CC2(CCN(C3CCCCC3)CC2)OC1=O | 3.73
CCc1ocnc1C(=O)N1CCC(C2CCN(c3ncccn3)CC2)C1 (stereo not drawn) | 3.6

SMILES | cytotoxicity at 10 µM [%]
CCN(CC)CCn1ccnc1-c1cccc(O)c1 | -5.13
C/C(=C\c1ccco1)CN(C)C(C)Cc1cc(C)ccn1 (stereo not drawn) | 0.277
COCCOCC(=O)N1CCC(O)(c2ccc3nc(C)ccc3c2)CC1 | -1.01
CCC(NC(=O)c1cc(CC(C)C)nn1C)c1ccnn1C (stereo not drawn) | -146
Cc1nc(Cn2nc(C3CCNCC3)n(Cc3ccccc3)c2=O)no1 | -19.3
Cc1nc(CN2CCCC(NCc3cccc4ccccc34)C2)no1 (stereo not drawn) | -0.819
COc1c(CNC2CCC(O)CC2)c(C(C)C)nn1C (stereo not drawn) | -6.59
Cc1nc(C)n(CC2CCCN(CC(=O)Nc3cc(C)on3)C2)n1 (stereo not drawn) | -3.1
Cc1cccc(OCCC(=O)NCC(C)(C)C(N)=O)c1 | -6.38
O=C(c1cc(Cl)c2c(c1)OCCO2)N1CCCC(n2cncn2)C1 (stereo not drawn) | 1.56
Cc1ccc(CN(CCCN2CCOCC2)Cc2[nH]cnc2C)o1 | -12.9
CC(C)N(C)Cc1cnc2n1CCN(C(=O)Cc1cccs1)C2C (stereo not drawn) | 7.86
CN(C)C(=O)COCC1CN(C2CCC2)Cc2ncn(C)c21 (stereo not drawn) | 14.1
Cc1cccc(CN2C[C@@H]3OCCN(c4cnccn4)[C@@H]3C2)n1 | 5.25
CC(C)CN1CCN(C(=O)c2ccncc2F)Cc2cccnc21 | 1.71
c1cc(CN2C[C@@H]3COC[C@]3(COCC3CC3)C2)ccn1 | -3.29
Cc1cnc(N2CCCn3c(nnc3CN(C)C(C)C)C2)nc1 | 4.42
Cc1cccc(N2CCC3(CCCN(C(=O)c4cccnc4)C3)C2)n1 (stereo not drawn) | 0.677
c1cnc(N2CCCC3(CCN(CC4CCOC4)CC3)C2)nc1 (stereo not drawn) | -2.21
Cc1ncncc1C(=O)N1C[C@@H]2CC[C@H]1CN(C(=O)c1ccncc1)C2 | -7.61
